pIC50: −log10 of the molar value.
Tests used:
[1] = target: 5-hydroxytryptamine receptor 2A (Homo sapiens, UniProt P28223); assay: Displacement of [3H]ketanserin from human recombinant 5HT2A receptor expressed in avCHO-K1 cells; assay type: cell-based, CHO-K1
How it was run: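 Used frozen membranes. [3H]ketanserin was at 1 nM, with mianserin defining nonspecific binding. Incubated 15 min at 37 °C in 50 mM Tris-HCl pH 7.4, then harvested on GF/C glass fiber filters presoaked in 0.05% Brij.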

[2] = target: 5-hydroxytryptamine receptor 7 (Homo sapiens, UniProt P34969); assay: Displacement of [3H]LSD from human recombinant 5HT7 receptor expressed in CHO cells; assay type: cell-based
5-hydroxytryptamine receptor 7, sequence (P34969 whole entry): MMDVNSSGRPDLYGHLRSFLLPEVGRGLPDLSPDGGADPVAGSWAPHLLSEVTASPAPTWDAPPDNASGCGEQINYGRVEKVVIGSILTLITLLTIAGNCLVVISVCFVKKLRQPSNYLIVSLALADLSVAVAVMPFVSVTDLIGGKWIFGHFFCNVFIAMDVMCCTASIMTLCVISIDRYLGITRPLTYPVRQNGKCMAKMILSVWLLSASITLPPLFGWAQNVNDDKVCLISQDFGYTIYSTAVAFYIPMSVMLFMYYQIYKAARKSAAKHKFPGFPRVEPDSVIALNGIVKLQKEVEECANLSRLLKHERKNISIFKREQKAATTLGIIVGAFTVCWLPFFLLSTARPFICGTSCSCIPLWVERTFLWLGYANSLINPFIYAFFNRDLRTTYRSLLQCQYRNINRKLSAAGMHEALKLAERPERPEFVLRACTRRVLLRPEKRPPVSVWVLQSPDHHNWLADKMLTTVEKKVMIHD
How it was run: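 Membranes from stably transfected CHO cells. Reaction mix held 3 nM [3H]LSD and test compound in 50 mM Tris-HCl pH 7.4 with 10 mM MgCl2 and 0.5 mM EDTA, incubated 90 min at 27 °C. Stopped by rapid filtration on GF/C filters presoaked in 0.3% polyethylenimine, then scintillation counted. Methiothepin defined nonspecific binding. 7-8 concentrations were run in duplicate, and IC50 came from nonlinear regression of isotherms from three assays.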

[3] = target: T1, 5-hydroxytryptamine receptor 2C (Homo sapiens, UniProt P28335); assay: Displacement of [3H]mesulergine from human recombinant 5HT2C receptor expressed in CHO-K1 cells; assay type: cell-based
T1 sequence (P28335 whole entry): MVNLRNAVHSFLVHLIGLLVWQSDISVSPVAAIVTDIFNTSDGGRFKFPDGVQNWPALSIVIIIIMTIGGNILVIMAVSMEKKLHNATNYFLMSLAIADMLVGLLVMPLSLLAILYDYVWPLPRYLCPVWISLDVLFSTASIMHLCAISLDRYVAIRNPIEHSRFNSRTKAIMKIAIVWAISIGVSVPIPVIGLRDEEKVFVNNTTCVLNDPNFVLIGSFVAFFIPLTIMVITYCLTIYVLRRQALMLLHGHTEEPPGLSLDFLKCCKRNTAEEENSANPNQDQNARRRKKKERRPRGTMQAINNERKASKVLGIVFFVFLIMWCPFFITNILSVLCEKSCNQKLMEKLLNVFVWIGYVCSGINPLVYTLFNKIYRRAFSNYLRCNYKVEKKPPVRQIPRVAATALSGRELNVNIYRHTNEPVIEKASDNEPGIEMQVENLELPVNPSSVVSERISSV
How it was run: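 Frozen membranes from a stable cell line were incubated with 1 nM [3H]mesulergine and test compound in 50 mM Tris-HCl pH 7.7 containing 0.1% ascorbic acid and pargyline, 30 min at 37 °C. Mianserin defined nonspecific binding. Terminated by rapid filtration through GF/C filters presoaked in 1% BSA.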

Homo sapiens = organism: Homo sapiens; assay: Selectivity for human recombinant 5HT2A receptor over human recombinant 5HT7 receptor
[4] = target: Serotonin 2 receptors; 5-HT2a & 5-HT2c (Homo sapiens) (UniProt P28223+P28335); assay: Selectivity for human recombinant 5HT2A receptor over human recombinant 5HT2C receptor
Serotonin 2 receptors; 5-HT2a & 5-HT2c (Homo sapiens), sequence (P28223 whole entry, looked up, one chain of several): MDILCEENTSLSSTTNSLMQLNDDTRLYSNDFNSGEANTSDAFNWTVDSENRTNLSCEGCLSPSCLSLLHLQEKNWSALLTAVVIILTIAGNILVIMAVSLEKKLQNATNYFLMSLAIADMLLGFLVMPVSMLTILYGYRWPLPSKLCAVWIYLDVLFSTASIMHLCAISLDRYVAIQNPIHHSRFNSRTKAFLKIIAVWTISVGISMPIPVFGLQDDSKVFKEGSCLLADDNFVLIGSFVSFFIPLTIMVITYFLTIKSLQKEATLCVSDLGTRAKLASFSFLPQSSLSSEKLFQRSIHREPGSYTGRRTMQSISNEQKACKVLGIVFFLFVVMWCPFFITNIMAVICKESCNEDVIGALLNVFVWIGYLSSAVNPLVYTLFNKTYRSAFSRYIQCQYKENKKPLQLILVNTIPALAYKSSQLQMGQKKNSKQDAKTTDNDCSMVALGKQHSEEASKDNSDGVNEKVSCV

5-hydroxytryptamine receptor 2A, sequence (P28223 whole entry): as the sequence (P28223 whole entry, looked up, one chain of several) above

COc1ccc(S(=O)(=O)N(CCCN2CCN(c3ccc(F)cc3)CC2)CC2CC2)cc1
pIC50 [1]: 7.14 | pIC50 [2]: 7.03 | pIC50 [3]: 6.14

COc1ccc(S(=O)(=O)N(CCCN2CCN(c3ccccc3OC)CC2)CC2CCCCC2)cc1
pIC50 [1]: 7.79 | pIC50 [2]: 6.76 | pIC50 [3]: 6.70

O=S(=O)(c1cccc2cccnc12)N(CCCN1CCN(c2ccccc2)CC1)CC1CCCCC1
pIC50 [1]: 7.46 | pIC50 [2]: 6.38 | pIC50 [3]: 6.07

O=S(=O)(c1cccc2cccnc12)N(CCCN1CCN(c2ccc(F)cc2)CC1)CC1CCCCC1
pIC50 [1]: 8.29 | pIC50 [2]: 6.35 | pIC50 [3]: 6.87

O=S(=O)(c1cccc2cccnc12)N(CCCN1CCN(c2ccc(F)cc2)CC1)CC1CC1
pIC50 [1]: 8.08 | pIC50 [2]: 7.45 | pIC50 [3]: 5.32

O=S(=O)(c1cccc2ccccc12)N(CCCN1CCN(c2ccccc2)CC1)CC1CCCCC1
pIC50 [1]: 8.59 | pIC50 [2]: 6.71 | pIC50 [3]: 7.29

O=S(=O)(c1cccc2cccnc12)N(CCCN1CCN(c2cccc(C(F)(F)F)c2)CC1)CC1CCCCC1
pIC50 [1]: 7.54 | pIC50 [2]: 6.80 | pIC50 [3]: 7.41

COc1ccccc1N1CCN(CCCN(CC2CCCCC2)S(=O)(=O)c2ccc3ccccc3c2)CC1
pIC50 [1]: 7.94 | pIC50 [2]: 6.30 | pIC50 [3]: 7.15

O=[N+]([O-])c1ccc(S(=O)(=O)N(CCCN2CCN(c3ccccc3)CC2)CC2CCCCC2)cc1
pIC50 [1]: 8.38 | pIC50 [2]: 7.06 | pIC50 [3]: 7.34

O=S(=O)(c1ccc(C(F)(F)F)cc1)N(CCCN1CCN(c2ccccc2)CC1)CC1CC1
pIC50 [1]: 7.15 | pIC50 [2]: 6.48 | pIC50 [3]: 6.25

O=S(=O)(c1ccc2ccccc2c1)N(CCCN1CCN(c2cccc(C(F)(F)F)c2)CC1)CC1CCCCC1
pIC50 [1]: 7.88 | pIC50 [2]: 6.05 | pIC50 [3]: 7.18

COc1ccccc1N1CCN(CCC(C)NS(=O)(=O)c2ccc3ccccc3c2)CC1 (centres undefined)
pIC50 [1]: 6.18 | pIC50 [2]: 6.50 | pIC50 [3]: 6.27

COc1ccccc1N1CCN(CCCN(CC2CC2)S(=O)(=O)c2cccc3cccnc23)CC1
pIC50 [1]: 6.25 | pIC50 [2]: 7.91 | pIC50 [3]: 5.08

O=S(=O)(c1ccc(F)cc1)N(CCCN1CCN(c2ccccc2)CC1)CC1CC1
pIC50 [1]: 6.85 | pIC50 [2]: 6.83 | pIC50 [3]: 5.70

O=S(=O)(c1ccc(C(F)(F)F)cc1)N(CCCN1CCN(c2ccccc2)CC1)CC1CCCCC1
pIC50 [1]: 8.15 | pIC50 [2]: 6.34 | pIC50 [3]: 6.81

COc1ccc(S(=O)(=O)N(CCCN2CCN(c3ccccc3OC)CC2)CC2CC2)cc1
pIC50 [1]: 5.66 | pIC50 [2]: 6.50 | pIC50 [3]: 5.70

COc1ccc(S(=O)(=O)N(CCCN2CCN(c3ccccc3)CC2)CC2CC2)cc1
pIC50 [1]: 6.87 | pIC50 [2]: 6.92 | pIC50 [3]: 6.16

COc1ccc(S(=O)(=O)N(CCCN2CCN(c3cccc(C(F)(F)F)c3)CC2)CC2CC2)cc1
pIC50 [1]: 6.14 | pIC50 [2]: 6.91 | pIC50 [3]: 5.99

CC(CCN1CCN(c2cccc(C(F)(F)F)c2)CC1)NS(=O)(=O)c1ccc2ccccc2c1 (centres undefined)
pIC50 [1]: 6.74 | pIC50 [2]: 6.44 | pIC50 [3]: 6.03

COc1ccc(S(=O)(=O)N(CCCN2CCN(c3cccc(C(F)(F)F)c3)CC2)CC2CCCCC2)cc1
pIC50 [1]: 7.71 | pIC50 [2]: 6.17 | pIC50 [3]: 7.48

O=S(=O)(c1ccc2ccccc2c1)N(CCCN1CCN(c2ccc(F)cc2)CC1)CC1CCCCC1
pIC50 [1]: 9.30 | pIC50 [2]: 5.82 | Ratio IC50 (Homo sapiens): 3000 | pIC50 [3]: 7.62 | Ratio IC50 [4]: 50

COc1ccc(S(=O)(=O)N(CCCN2CCN(c3ccccc3)CC2)CC2CCCCC2)cc1
pIC50 [1]: 8.03 | pIC50 [2]: 6.25 | pIC50 [3]: 7.10

CC(CCN1CCN(c2ccccc2)CC1)NS(=O)(=O)c1ccc2ccccc2c1 (centres undefined)
pIC50 [1]: 7.90 | pIC50 [2]: 6.18 | Ratio IC50 (Homo sapiens): 50 | pIC50 [3]: 6.70 | Ratio IC50 [4]: 16

O=S(=O)(c1cccc2cccnc12)N(CCCN1CCN(c2cccc(C(F)(F)F)c2)CC1)CC1CC1
pIC50 [1]: 7.12 | pIC50 [2]: 8.20 | pIC50 [3]: 6.16

O=S(=O)(c1cccc2ccccc12)N(CCCN1CCN(c2ccccc2)CC1)CC1CC1
pIC50 [1]: 6.77 | pIC50 [2]: 6.82 | pIC50 [3]: 5.84

O=S(=O)(c1ccc2ccccc2c1)N(CCCN1CCN(c2ccccc2)CC1)CC1CCCCC1
pIC50 [1]: 9.15 | pIC50 [2]: 5.91 | Ratio IC50 (Homo sapiens): 1500 | pIC50 [3]: 7.19 | Ratio IC50 [4]: 100

O=[N+]([O-])c1ccc(S(=O)(=O)N(CCCN2CCN(c3ccccc3)CC2)CC2CC2)cc1
pIC50 [1]: 6.74 | pIC50 [2]: 6.30 | pIC50 [3]: 5.71

COc1ccccc1N1CCN(CCCN(CC2CC2)S(=O)(=O)c2ccc3ccccc3c2)CC1
pIC50 [1]: 7.07 | pIC50 [2]: 6.73 | pIC50 [3]: 6.26

O=S(=O)(c1ccc2ccccc2c1)N(CCCN1CCN(c2ccc(F)cc2)CC1)CC1CC1
pIC50 [1]: 7.29 | pIC50 [2]: 7.30 | pIC50 [3]: 6.46

COc1ccc(S(=O)(=O)N(CCCN2CCN(c3ccc(F)cc3)CC2)CC2CCCCC2)cc1
pIC50 [1]: 8.47 | pIC50 [2]: 6.01 | pIC50 [3]: 7.40

O=S(=O)(c1cccc2cccnc12)N(CCCN1CCN(c2ccc(Cl)c(Cl)c2)CC1)CC1CCCCC1
pIC50 [1]: 8.11 | pIC50 [2]: 5.64 | pIC50 [3]: 7.18

CC(CCN1CCN(c2ccc(F)cc2)CC1)NS(=O)(=O)c1ccc2ccccc2c1 (centres undefined)
pIC50 [1]: 8.21 | pIC50 [2]: 6.28 | Ratio IC50 (Homo sapiens): 85 | pIC50 [3]: 7.05 | Ratio IC50 [4]: 15

O=S(=O)(c1ccc2ccccc2c1)N(CCCN1CCN(c2ccccc2)CC1)CC1CC1
pIC50 [1]: 7.44 | pIC50 [2]: 6.93 | pIC50 [3]: 6.32

O=S(=O)(c1cccc2cccnc12)N(CCCN1CCN(c2ccccc2)CC1)CC1CC1
pIC50 [1]: 6.53 | pIC50 [2]: 6.13 | pIC50 [3]: 5.67

O=S(=O)(c1ccc(F)cc1)N(CCCN1CCN(c2ccccc2)CC1)CC1CCCCC1
pIC50 [1]: 7.88 | pIC50 [2]: 6.96 | pIC50 [3]: 6.53

COc1ccccc1N1CCN(CCCN(CC2CCCCC2)S(=O)(=O)c2cccc3cccnc23)CC1
pIC50 [1]: 7.22 | pIC50 [2]: 7.62 | pIC50 [3]: 6.93

O=S(=O)(c1ccc2ccccc2c1)N(CCCN1CCN(c2cccc(C(F)(F)F)c2)CC1)CC1CC1
pIC50 [1]: 6.66 | pIC50 [2]: 6.47 | pIC50 [3]: 6.52

Reference: ChEMBL document CHEMBL1156889, “Synthesis and biological evaluation of (phenylpiperazinyl-propyl)arylsulfonamides as selective 5-HT(2A) receptor antagonists” (Bioorg Med Chem, 2010)
